Results taken from publication PMC3372638 (Journal of Molecular Biology, 2012).
Changes are numbered by the printed parent chain. Blank lines part the entries; values can stand above or below the molecule they belong to.

How the values were obtained:
HsP5CDH [1] = target: T1, HsP5CDH (Homo sapiens, UniProt P30038); test: isothermal titration calorimetry; assay type: binding
T1 sequence (P30038 18-563): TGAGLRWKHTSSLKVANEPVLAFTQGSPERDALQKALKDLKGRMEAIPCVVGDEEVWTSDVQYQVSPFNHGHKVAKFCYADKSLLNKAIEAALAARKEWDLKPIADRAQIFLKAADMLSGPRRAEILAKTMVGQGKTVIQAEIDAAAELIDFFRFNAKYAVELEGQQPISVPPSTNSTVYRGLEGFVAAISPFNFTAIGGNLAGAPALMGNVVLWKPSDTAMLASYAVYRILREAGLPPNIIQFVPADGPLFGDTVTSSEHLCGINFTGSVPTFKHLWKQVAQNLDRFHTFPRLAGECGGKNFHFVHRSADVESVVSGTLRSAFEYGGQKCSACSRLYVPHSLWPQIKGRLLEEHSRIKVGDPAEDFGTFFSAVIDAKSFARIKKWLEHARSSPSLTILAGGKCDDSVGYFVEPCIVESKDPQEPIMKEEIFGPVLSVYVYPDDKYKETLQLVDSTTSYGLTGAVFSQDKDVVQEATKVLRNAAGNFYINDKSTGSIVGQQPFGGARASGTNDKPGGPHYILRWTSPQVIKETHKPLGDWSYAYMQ
How it was run: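 His-tagged human P5CDH was expressed in E. coli BL21(DE3)pLysS and purified by Ni2+-affinity then anion exchange. It was dialysed into 50 mM Tris, 50 mM NaCl, 0.5 mM THP, 0.5 mM EDTA, 5 % glycerol, pH 8.0, with NAD+ dissolved in the dialysate and pH-matched. Run at 25 °C: 20 μl NAD+ injections every 240 s, 250 rpm, 4 μl pre-injection discarded. Three titrations (30, 34, 47 μM protein) were fitted globally to a single-site model.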

HsP5CDH [2] = target: T2, HsP5CDH (Homo sapiens, UniProt P30038, S352A); test: isothermal titration calorimetry; assay type: binding
T2 sequence (P30038 18-563 S352A): T1 sequence (P30038 18-563) with S335A
How it was run: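 Site-directed S352A mutant of His-tagged human P5CDH was expressed in E. coli BL21(DE3)pLysS and purified by Ni2+-affinity and anion exchange. It was dialysed into 50 mM Tris, 50 mM NaCl, 0.5 mM THP, 0.5 mM EDTA, 5 % glycerol, pH 8.0, with NAD+ in the dialysate and pH-matched. Titrated at 25 °C: 20 μl injections at 240-s intervals, 250 rpm, 4 μl pre-injection discarded. Fitted to a single-site binding model.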

AUC = target: the molecule itself; test: AUC
crystal structure = target: the molecule itself; test: crystal structure

Kd (HsP5CDH [1]): 15 µM
Kd (HsP5CDH [2]): 10 µM
Molecule: NC(=O)c1ccc[n+]([C@@H]2O[C@H](COP(=O)(O)OP(=O)(O)OC[C@H]3O[C@@H](n4cnc5c(N)ncnc54)[C@H](O)[C@@H]3O)[C@@H](O)[C@H]2O)c1 [NAD^+]

B1: human Δ1-pyrroline-5-carboxylate dehydrogenase (enzyme, UniProt P30038-1 18-563, looked up)
chain: T1 sequence (P30038 18-563)
stoichiometry N (AUC): 2

B2: human Δ1-pyrroline-5-carboxylate dehydrogenase with Ser352 mutated to Leu (enzyme, UniProt P30038-1 18-563, looked up)
chain: T1 sequence (P30038 18-563) with S335L
binding result (crystal structure): binds

B3: human Δ1-pyrroline-5-carboxylate dehydrogenase with Ser352 mutated to Ala (enzyme, UniProt P30038-1 18-563, looked up)
chain: T1 sequence (P30038 18-563) with S335A
binding result (crystal structure): binds
